Assay results pooled from the literature.
Target: Serine/threonine-protein kinase 17B (STK17B, Homo sapiens, UniProt O94768)
Residues used in one study (O94768 1-372): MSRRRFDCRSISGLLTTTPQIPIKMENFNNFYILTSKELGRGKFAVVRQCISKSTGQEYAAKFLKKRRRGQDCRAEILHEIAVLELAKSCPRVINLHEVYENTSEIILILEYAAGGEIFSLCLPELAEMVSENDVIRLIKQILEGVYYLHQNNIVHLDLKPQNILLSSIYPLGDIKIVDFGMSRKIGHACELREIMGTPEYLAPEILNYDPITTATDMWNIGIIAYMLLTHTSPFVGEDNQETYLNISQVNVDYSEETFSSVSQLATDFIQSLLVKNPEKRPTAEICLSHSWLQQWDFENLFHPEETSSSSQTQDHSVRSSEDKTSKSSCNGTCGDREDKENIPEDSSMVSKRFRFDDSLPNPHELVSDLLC

| SMILES | observed | method | concentration | remaining binding [%] |
| --- | --- | --- | --- | --- |
| C[C@H]1CCN(c2nccc(-c3cnn4ncccc34)n2)C1 | binding | – | 1 µM | 93 |
| Cn1cc(Cl)c2c(Oc3c(F)cc(Nc4cc(Cl)nc(N)n4)cc3F)ccnc21 | cell-free assay | competition with immobilised ligand | 0.1 µM | 84 |
| FC(F)(F)Oc1cccc(-c2cnc3ccc(-c4ccncc4)nn23)c1 | cell-free assay | competition with immobilised ligand | 5 µM | 85 |
| COc1cnc(Nc2cccc(S(N)(=O)=O)c2)nc1N1CCN(c2ccccc2)CC1 | binding | competition with immobilised ligand | 1 µM | 99 |
| CNC(=O)Nc1ccc2c(c1)[C@@]1(CC2)OC(=O)N(CC(=O)N(Cc2ccc(F)cc2)[C@@H](C)C(F)(F)F)C1=O | cell-free assay | competition with immobilised ligand | 1 µM | 77 |
| CCN1CCN(Cc2ccc(C(=O)Nc3ccc(C)c(Oc4ccc5c(c4)CC(=O)N5)c3)cc2C(F)(F)F)CC1 | binding | competition with immobilised ligand | 1 µM | 100 |
| C=CC(=O)N1CCC(C(=O)NCC(=O)N2CCN(c3nc(-c4cnc(N)nc4C(F)F)nc(N4CCOCC4)n3)CC2)CC1 | binding | competition with immobilised ligand | 1 µM | 97 |
| Cc1c(C(=O)O)cc(-c2ccc(C3CCNCC3)cc2)c2ccc(-c3ccc(C(F)(F)F)cc3)cc12 | cell-free assay | competition with immobilised ligand | 1 µM | 100 |
| O=C(NCC1CCOCC1)c1n[nH]cc1NC(=O)c1c(F)cccc1F | binding | competition with immobilised ligand | 1 µM | 91 |
| CC1CCCN1c1nccc(-c2cnn3ncccc23)n1 (stereo not shown) | binding | – | 1 µM | 100 |
| O=C(NCc1ncc(C(F)(F)F)cc1Cl)c1ccc2c(c1)C1(CCS(=O)(=O)CC1)[C@H](C1CC1)N2S(=O)(=O)c1ccc(F)cc1 | cell-free assay | competition with immobilised ligand | 1 µM | 85 |
| O=C(c1ccc(Nc2nccc(-c3cc4ccccc4s3)n2)cc1)N1CCC(N2CCCC2)CC1 | binding | competition with immobilised ligand | 1 µM | 0 |
| C[C@@H]1CN(c2cc(-c3nn(C)c4ccc(OC5(C)CC5)cc34)ncn2)C[C@H](C)O1 | cell-free assay | competition with immobilised ligand | 1 µM | 100 |
| O=C(c1ccc(Nc2ncc(Cl)c(-c3ccc(Cl)s3)n2)cc1)N1CCC(N2CCCC2)CC1 | binding | competition with immobilised ligand | 1 µM | 2.7 |
| CN(CCCC(F)(F)F)c1nccc(-c2cnn3ncccc23)n1 | binding | – | 1 µM | 100 |
| COc1cnc(Nc2cccc(S(N)(=O)=O)c2)nc1N1CCN(c2ccccc2)C(=O)C1 | binding | competition with immobilised ligand | 1 µM | 89 |
| N[C@H]1CCN(c2nccc(-c3cnn4ncccc34)n2)C1 | binding | – | 1 µM | 100 |
| CN(C)C(=O)Cn1cc(-c2nc(C3(c4ccc(-c5cnc(N)nc5)cc4)CC3)no2)cn1 | cell-free assay | competition with immobilised ligand | 1 µM | 100 |
| CN(C)c1nccc(-c2cnn3ncccc23)n1 | binding | – | 1 µM | 100 |
| C[C@@H](c1ccc(-n2cnc3c(N)ncnc32)cc1)N1CCc2nn(C)c(Cc3ccccc3)c2C1=O | binding | competition with immobilised ligand | 0.1 µM | 100 |
| CN(c1nccc(-c2cnn3ncccc23)n1)C1CC1 | binding | – | 1 µM | 100 |
| Cc1cnc(Nc2ccc(C(=O)N3CCC(N4CCCC4)CC3)cc2)nc1-c1cc2ccccc2s1 | binding | competition with immobilised ligand | 1 µM | 0 |
